# RAD52 anneal inh = RAD52 (human) annealing inhibition. actives 0.46% (n = 360,000). recombinant RAD52 DNA annealing, FRET fluorescence. AID 651710. P43351. inhibition, % at 18.7 µM;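 active means every replicate showing at least 50% inhibition; inconclusive means mean inhibition at least 50% but not in every replicate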
# Target sequence (P43351 whole entry, looked up): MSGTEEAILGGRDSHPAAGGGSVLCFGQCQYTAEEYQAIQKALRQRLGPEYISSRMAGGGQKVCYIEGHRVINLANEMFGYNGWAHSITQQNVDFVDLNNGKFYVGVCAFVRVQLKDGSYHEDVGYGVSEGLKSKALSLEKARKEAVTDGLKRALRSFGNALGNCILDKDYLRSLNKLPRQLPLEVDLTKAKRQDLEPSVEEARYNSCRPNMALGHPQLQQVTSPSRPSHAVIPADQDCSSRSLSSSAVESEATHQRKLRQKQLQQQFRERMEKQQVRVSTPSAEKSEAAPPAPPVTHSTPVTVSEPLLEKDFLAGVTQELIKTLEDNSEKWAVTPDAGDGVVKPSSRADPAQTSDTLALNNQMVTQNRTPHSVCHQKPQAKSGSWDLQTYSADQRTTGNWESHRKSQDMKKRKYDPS
# MLL AF4-AF9 inh = blocks AF4 peptide binding to human AF9. actives 0.47% (n = 350,000). AID 651704. P42568. AlphaScreen, biotin-AF4 peptide binding to FLAG-AF9. inhibition, % at 10 µM;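 active means every replicate reaching a set inhibition limit, whatever the replicate mean, cut at about 25% in these data; inconclusive means mean inhibition reaches that limit but some replicates miss it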;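 further: 0% = plate neutral control median and 100% = total signal loss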
# RAD54 inh = blocks human RAD54 Holliday junction branch migration; inhibition, % at 10.4 µM; FAM/BHQ fluorescence; Q92698; actives 0.14% (n = 360,000);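 active means mean normalized replicate activity at least 40 and at least half of replicates scoring 40 or more; inconclusive means only one of the two criteria met; inactive means mean below 40 and under half of replicates reaching 40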;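 further: 0% = median of neutral control wells and 100% = median of positive control wells; inhibitors cause a drop in the FAM fluorescence signal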
# N-glyco inh = blocks N-linked glycosylation in D54 reporter cells. D54 ERlucT glycosylation luciferase reporter, 24 h; percent of 100 nM tunicamycin response. actives 0.23% (n = 360,000). reporter increase, % at 12.5 µM;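 active means mean luciferase reporter signal, scaled so untreated is 0 and the glycosylation-blocking control 100, at or above a set limit in every replicate; inconclusive means mean reaches the limit but not every replicate does; inactive means mean below the limit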;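 further: luciferase carries N-glycosylation sites so blocking glycosylation raises the light; 0% = median of neutral control wells and 100% = median of 100 nM tunicamycin wells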
# FN deposition inh = fibronectin deposition inhibition; actives 0.086% (n = 350,000); inhibition, % at 12.6 µM; AH1F fibroblasts, Alexa488-fibronectin deposition fluorescence, overnight;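 active means mean inhibition across replicates of 30% or more, regardless of how many single replicates reach that level; inconclusive means mean under 30% yet at least half of replicates reach 30%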;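 further: positive control wells lacked labelled fibronectin entirely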
#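 Test system: AH1F fibroblast monolayer depositing Alexa488-labelled fibronectin into matrix. Input: 10000 cells per well. Technique: fluorescence, ex 485 nm, em 525 nm. Buffer or medium: DMEM plus 2% serum, read in PBS. Timing: 1 h cell adhesion before compound, then overnight fibronectin incubation. Compound: single dose, pinned. Read-out basis: inhibition from reduced deposited-fibronectin fluorescence.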
# RAD52 DNA ctr = counter-screen for RAD52 inhibitors: DNA binding compounds | shares compounds with RAD52 anneal inh | Salmon sperm DNA/acridine orange FP displacement | AC50, µM | actives 8% (n = 1,000);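 active means fitted half-maximal concentration for signal loss at or below twice the highest dose tested, in every separate run, actives reach about 64 µM in these data; inconclusive means runs disagree, or flat partial signal loss, or poor fit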
# An asterisk follows results filed as active; i = inactive; ? = inconclusive; . = no result given. This is a sample that favours compounds with a hit; in the whole collection about 0.92% have one here.
SMILES,RAD52 anneal inh,MLL AF4-AF9 inh,RAD54 inh,N-glyco inh,FN deposition inh,RAD52 DNA ctr
CN(C)CCNc1ccc(CO)c2oc3ccc(O)cc3c(=O)c12,81*,9,.,-5,4,55µM*
COc1ccc(C(=O)OCCc2sc[n+](CC(=O)c3ccccc3)c2C)cc1,73*,11,17,0,-5,i
C[N+](C)(C)CC(=O)N/N=C/c1c2ccccc2cc2ccccc12,94*,5,92*,5,0,55µM*
CN1CCN(CCCNC(=O)c2ccc(/C=C3\Sc4ccccc4N(Cc4ccc(F)cc4)C3=O)cc2)CC1,92*,22,7,-8,5,i
CCCCN(CC)CCNC(=O)CCC(=O)Nc1ccc2nc(N3CCN(C)CC3)cc(C)c2c1,81*,6,44,2,-2,i
Fc1ccc(Nc2cccc3nccnc23)cc1,.,.,2,-2,3,.
CC1=Nc2cc(C(=O)NCCCN3CCN(C)CC3)ccc2Sc2ccc(C)cc21,77*,27*,9,-1,1,i
O=C(C[C@H]1CC[C@H]2[C@@H](COC[C@@H](O)CN2S(=O)(=O)c2ccccc2)O1)NCc1ccc(-c2ccccc2)cc1,36,5,-5,.,-8,.
OC(CON=C1c2ccccc2-c2ccccc21)CN1CCNCC1 (centres undefined),70*,13,72*,16,8,i
C=CC(=C)CC(NC)c1ccccc1 (centres undefined),59*,28*,-16,2,.,i
COCC(=O)Nc1ccc2c(c1)C(=O)N(C)[C@@H]1CC[C@H](CC(=O)NCc3ccc(OC)cc3)O[C@H]1CO2,.,.,-8,.,3,.
CN1CCN(CCCNC(=O)c2ccc(/C=C3/Sc4ccccc4N(Cc4cccc(Cl)c4)C3=O)cc2)CC1,68*,27*,10,-9,22,i
CCCCCCCCCCCCOC(=O)C[N+](C)(C)C,50*,4,.,.,5,i
CCN1CCN(c2nc(Nc3ccc(NC(C)=O)cc3)nc(Nc3ccc(NC(C)=O)cc3)n2)CC1,73*,7,.,0,0,i
COCc1cn([C@@H]2C[C@@H]3O[C@@H](CO)CC[C@@H]3O[C@@H]2CCc2ccc(-c3ccc(OC)cc3)cc2)nn1,-2,5,.,.,.,.
CC(C)(C)S(=O)N1Cc2cc(C(=O)NCCCN3CCOCC3)nc(-c3cccc(-c4cc5ccccc5o4)c3)c2[C@@H]1CCO (some centres undefined),-4,3,-9,2,17,i
COc1ccc2c3c([nH]c2c1)[C@@H](CO)N(C(=O)Nc1ccc(F)cc1)CC31CCN(S(=O)(=O)c2ccccc2)CC1,.,-3,.,.,.,.
Fc1ccccc1CNc1nc(NCC2CC2)nc2ccsc12,51*,3,-9,-2,-4,i
CCSc1ccc2c(c1)N(CCCN1CCN(C)CC1)c1ccccc1S2,63*,65*,26,-2,-7,i
O=C(C[C@H]1C[C@H]2c3cc(NC(=O)c4ccc5c(c4)OCO5)ccc3O[C@H]2[C@@H](CO)O1)NCc1ccc(Oc2ccccc2)cc1,-1,1,7,.,25,.
C[C@H]1CCCCO[C@H](CN(C)CC2CCCCC2)[C@@H](C)CN([C@@H](C)CO)C(=O)c2cc(NS(=O)(=O)c3ccc(F)cc3)ccc2O1,45,2,19,.,.,.
CCN(CC)CCN(C(=O)c1ccc(N2C(=O)CCC2=O)cc1)c1nc2cc3c(cc2s1)OCCO3,80*,13,.,4,5,i
O=C(C[C@H]1CC[C@@H]2[C@H](COC[C@H](O)CN2C(=O)Nc2ccc(F)cc2)O1)NCCc1ccccc1,3,-2,9,.,4,.
Cc1ccc(S(=O)(=O)Nc2ccc3c(c2)CC(=O)N([C@H](C)CO)C[C@H](C)[C@H](CN(C)Cc2ccc(Oc4ccccc4)cc2)O3)cc1,-8,-11,-8,.,.,.
Cc1cc(OCCCN2CCC(C(O)(c3ccccc3)c3ccccc3)CC2)ccc1Br,55*,1,.,.,0,i
SMILES,RAD52 anneal inh,MLL AF4-AF9 inh,RAD54 inh,N-glyco inh,FN deposition inh,RAD52 DNA ctr
CN1c2ccc(C3=CCCCC3)cc2[C@@H]2[C@@H](CCN2C(=O)C2CCCCC2)[C@@H]1CO,8,?,.,.,.,.
CC(C)N1CCc2c(sc(NC(=O)c3nc4ccccc4s3)c2C(N)=O)C1,68*,4,.,-7,-9,i
COc1ccc(-c2nnc3n2N=C(C)CS3)cc1,.,.,-2,0,2,.
O=[N+]([O-])c1ccc(CS(=O)c2ccccc2)cc1 (centres undefined),0,-1,.,0,.,.
COc1ccc2c3c([nH]c2c1)[C@H](CO)N(Cc1nccs1)CC31CN(C(=O)C2CCCC2)C1,-36,1,.,.,.,.
CCCNC(=O)N1[C@H](CO)[C@H]2c3ccccc3N(C(=O)Nc3ccccc3)C[C@H]21,.,.,.,.,-3,.
COc1cc(NCCCCC(C)N)c2nccc(C)c2c1 (centres undefined),76*,7,10,-1,0,i
CS(=O)(=O)c1ccc(OCCCN2CCC(C(O)(c3ccccc3)c3ccccc3)CC2)cc1,2,.,.,.,7,.
CCN(CC)CCn1c(=N)n(CC(=O)c2ccc(Br)s2)c2ccccc21,51*,11,17,-2,-6,i
C[C@@H]1CN([C@H](C)CO)C(=O)c2cc(N(C)C)ccc2O[C@@H]1CN(C)C,-16,-4,0,.,-5,.
COc1ccc(-c2cc(NC=O)c3ncc(-c4cccc(C(=O)NCCN(C)C)c4)n3c2)c(OC)c1,57*,7,32,-8,.,i
CN(C)CCCn1c(=O)n(CCc2ccccc2)c(=O)c2c3c(sc21)CCCCC3,56*,23,1,-4,-2,i
COC(=O)C1=C(C)N(Cc2cccc(C(F)(F)F)c2)C(=NCc2cccc(C(F)(F)F)c2)NC1c1ccc(Cl)cc1 (centres undefined),67*,.,.,.,-3,i
CN(C)CCCN(C(=O)c1cc2cc([N+](=O)[O-])ccc2s1)c1nc2cc3c(cc2s1)OCCO3,51*,14,-3,-7,8,i
CCOC(=O)c1cnc2c(C(F)(F)F)cccc2c1NCCCN1CCOCC1,-9,1,11,1,-11,.
O=C(C[C@@H]1CC[C@H]2[C@@H](COC[C@H](O)CN2Cc2cc(F)ccc2F)O1)NCc1ccc(Cl)cc1,.,.,0,.,-3,.
O=C(C[C@@H]1C[C@H]2c3cc(NC(=O)Cc4ccncc4)ccc3O[C@H]2[C@@H](CO)O1)NCc1ccccn1,3,-1,2,.,.,.
N#C[C@H]1N[C@H](CO)[C@@H]1c1ccc(-c2ccccc2F)cc1,-14,-1,1,.,6,.
CCN(C[C@@H]1[C@H](c2ccccc2)[C@H](CO)N1C(C)=O)C(=O)c1ccccn1,-13,-1,-8,.,-1,.
Cc1ccc(/C=C2\SC(=S)N(CCC(=O)N3CCCCC3)C2=O)cc1,-6,-19,27,18,-9,.
